Reference: ChEMBL document CHEMBL1140873, “Interaction between double helix DNA fragments and a new topopyrone acting as human topoisomerase I poison” (Bioorg Med Chem, 2009)
Active and inactive are the calls of the source. The calls are words filed in the database; no cut-off is given here.

Experiments:
[1] = Binding affinity to oligonucleotide d(CGTACG)2 by UV-visible spectroscopy
Method in brief: (§1)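 Apparent DNA–drug binding constants measured by UV titration at 25 °C, read at λmax 376 nm. A 5.0 x 10^-? M aqueous drug stock was added in increasing amounts to a 1.0 x 10^-5 M oligonucleotide solution.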

[2] = Binding affinity to oligonucleotide d(CGTACG)2 at [drug]/[DNA] ratio of 4 by NMR DOSY experiment
Method in brief: (§2)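 DOSY at 25 °C on the complex in D2O, 0.1 M NaCl, 10 mM phosphate, pH 6.7, with drug at 5.4 mM. Gradient pulse 1.5 ms, 64 increments. Molecular mass was read from a calibration curve of diffusion standards from glucose up to trypsin (Mr 180–23,500).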

[3] = Binding affinity to oligonucleotide d(CGTATACG)2 by UV-visible spectroscopy; method in brief: as §1
[4] = Binding affinity to oligonucleotide d(ATGCGCAT)2 by UV-visible spectroscopy; method in brief: as §1
[5] = Binding affinity to oligonucleotide d(CGTACG)2 at [drug]/[DNA] ratio of 4 by NMR spectroscopy
Method in brief: (§3)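 1H NMR titration at 600 MHz. A drug stock (23.4 mM) was added in increasing amounts to oligonucleotide up to R = [2]/[DNA] = 4.0. An inverse titration added DNA to 0.2 mM drug. Conditions were D2O, 10 mM phosphate, 0.1 M NaCl, pH 6.7, 25 °C. Shifts were referenced to external DSS.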

[6] = Binding affinity to oligonucleotide d(CGTACG)2 at [drug]/[DNA] ratio of 1 by NMR spectroscopy; method in brief: as §3
[7] = Binding affinity to oligonucleotide d(CGTACG)2 at [drug]/[DNA] ratio of 3 by NMR DOSY experiment; method in brief: as §2
[8] = Binding affinity to oligonucleotide d(CGTACG)2 by single diffusion coefficient experiment; method in brief: as §2
[9] = Binding affinity to oligonucleotide d(CGTACG)2 assessed as intercalation by single diffusion coefficient experiment; method in brief: as §2
[10] = Binding affinity to oligonucleotide d(CGTACG)2 at [drug]/[DNA] ratio of 2 by NOESY experiment
Method in brief: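 Phase-sensitive NOESY (TPPI) run at 25 °C in D2O and 15 °C in H2O/D2O 90:10. Sample was complex at R = 2 in 10 mM phosphate pH 6.7 with 100 mM NaCl. Mixing time 300 ms, 2K x 512 FIDs, 1.5 s recycle delay, 80 scans. Ligand–DNA NOEs were treated as transferred NOEs.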

K [1]: 4 ×10³ /M | Activity [2]: Active | K [3]: 1 ×10³ /M | K [4]: 6 ×10³ /M | Activity [5]: Active | Activity [6]: Active | Activity [7]: Active | Activity [8]: Active | Activity [9]: Active
Structure (SMILES): Cc1cc(=O)c2ccc3c(c2o1)C(=O)c1c(OCCN(C)C)cccc1C3=O
Activity [10]: Active
